Structures are written as SMILES. Activity calls are given as the source filed them. No cut-off for these calls is given here.

What is called IC50 is the concentration that gives 50% inhibition. A high value points to lower potency.

Series [1] has as its system U-251. Nature of the series: Antiproliferative activity against human U251MG cells at 5 uM for 24 hrs by BrdU incorporation assay. It counts as functional, cell-based. Put shortly: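 U251MG on glass coverslips treated with DMSO or 5 μM compound for 3–24 h; 10 μM BrdU added during the last 2 h. Cells fixed in 4% paraformaldehyde, stained with anti-BrdU antibody, DAPI counterstained, imaged by fluorescence microscopy and counted.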
On the technique in general: Dividing cells build labelled thymidine or BrdU into new DNA.

The target in series [2] is T1, Signal transducer and activator of transcription 3 (Homo sapiens, UniProt P40763). Nature of the series: Inhibition of Stat3 activity in human U251MG cells assessed as decrease in Bcl-2 expression at 5 uM after 24 hrs by immunoblot analysis. Type of series: cell-based. As to conditions: U-251. The method, boiled down: (§1)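 U251MG cells treated with 5 μM compound for 0–24 h. Whole-cell lysates immunoblotted for pStat3, Stat3, c-Myc, Bcl-2, Bcl-xL, Mcl-1, GAPDH. Control was 0.025% DMSO.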
T1 sequence (P40763 whole entry): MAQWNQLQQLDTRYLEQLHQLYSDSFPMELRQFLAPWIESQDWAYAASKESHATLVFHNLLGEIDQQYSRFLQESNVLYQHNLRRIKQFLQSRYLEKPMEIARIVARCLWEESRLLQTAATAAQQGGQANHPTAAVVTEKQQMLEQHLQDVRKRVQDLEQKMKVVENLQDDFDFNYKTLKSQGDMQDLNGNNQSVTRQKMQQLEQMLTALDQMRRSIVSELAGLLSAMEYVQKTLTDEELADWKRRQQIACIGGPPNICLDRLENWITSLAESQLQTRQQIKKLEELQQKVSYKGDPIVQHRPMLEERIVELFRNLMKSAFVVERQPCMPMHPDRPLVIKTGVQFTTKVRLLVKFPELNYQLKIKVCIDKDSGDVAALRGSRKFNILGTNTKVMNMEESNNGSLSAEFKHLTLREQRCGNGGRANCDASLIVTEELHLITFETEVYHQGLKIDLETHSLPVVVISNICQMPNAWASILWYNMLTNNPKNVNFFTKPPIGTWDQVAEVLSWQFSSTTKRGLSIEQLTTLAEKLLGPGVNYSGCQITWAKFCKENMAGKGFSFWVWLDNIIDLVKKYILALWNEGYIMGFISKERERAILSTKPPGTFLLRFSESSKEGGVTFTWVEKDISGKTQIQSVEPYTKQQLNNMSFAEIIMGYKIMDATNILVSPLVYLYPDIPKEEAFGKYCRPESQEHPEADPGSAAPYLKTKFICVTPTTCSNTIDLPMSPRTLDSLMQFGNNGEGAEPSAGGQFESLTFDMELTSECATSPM

Series [3] addresses T1, Signal transducer and activator of transcription 3. Nature of the series: Inhibition of Stat3 activity in human U251MG cells assessed as decrease in Mcl-1 expression at 5 uM after 24 hrs by immunoblot analysis. As to conditions: U-251. It counts as cell-based. The method, boiled down:
as §1
(In western blotting, separated proteins are transferred to a membrane and probed.)

The target of series [4] is Heat shock protein 105 kDa (Homo sapiens) (UniProt Q92598). The experiment in a line: Decrease in Hsp105 expression in human U251MG cells at 5 uM for 1 hr by mass spectrometry relative to control. The settings on record: U-251. It counts as functional, cell-based. The method, boiled down: (§2)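 U251MG cells treated 1 h with 5 μM compound; whole-cell lysates analyzed by global proteomics mass spectrometry; protein levels expressed relative to DMSO-treated cells.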
Heat shock protein 105 kDa (Homo sapiens), sequence (Q92598 whole entry): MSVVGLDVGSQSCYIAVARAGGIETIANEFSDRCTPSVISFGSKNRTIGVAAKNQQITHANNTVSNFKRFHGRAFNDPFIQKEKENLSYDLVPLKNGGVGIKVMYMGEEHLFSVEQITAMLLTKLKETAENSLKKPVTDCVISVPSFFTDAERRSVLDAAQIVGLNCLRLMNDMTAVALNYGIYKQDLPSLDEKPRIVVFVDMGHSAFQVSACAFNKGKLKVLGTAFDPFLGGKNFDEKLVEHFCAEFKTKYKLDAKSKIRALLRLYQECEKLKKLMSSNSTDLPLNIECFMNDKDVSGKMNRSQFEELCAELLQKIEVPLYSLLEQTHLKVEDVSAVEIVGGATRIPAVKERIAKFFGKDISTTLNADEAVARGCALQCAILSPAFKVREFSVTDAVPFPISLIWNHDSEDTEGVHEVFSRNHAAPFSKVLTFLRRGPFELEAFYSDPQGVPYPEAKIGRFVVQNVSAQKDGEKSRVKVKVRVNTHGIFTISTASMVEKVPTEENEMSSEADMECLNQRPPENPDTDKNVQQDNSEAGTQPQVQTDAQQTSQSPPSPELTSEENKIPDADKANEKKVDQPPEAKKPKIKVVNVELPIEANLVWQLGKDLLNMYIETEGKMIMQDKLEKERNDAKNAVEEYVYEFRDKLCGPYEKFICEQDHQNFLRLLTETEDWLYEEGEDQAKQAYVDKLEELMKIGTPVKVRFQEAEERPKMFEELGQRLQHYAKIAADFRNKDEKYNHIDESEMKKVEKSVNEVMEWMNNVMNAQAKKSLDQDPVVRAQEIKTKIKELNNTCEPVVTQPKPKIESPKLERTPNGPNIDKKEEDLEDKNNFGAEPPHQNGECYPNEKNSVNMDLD

Series [5] is described as follows: Decrease in vimentin expression in human U251MG cells at 5 uM for 1 hr by mass spectrometry relative to control. It counts as functional, cell-based. The settings on record: U-251. Put shortly: (§3)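 Global proteomic mass spectrometry of lysates from U251MG cells treated 1 h with 5 μM compound; protein levels expressed relative to DMSO-treated cells.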
Series [6] can be described thus: Decrease in TNAP2 expression in human U251MG cells at 5 uM for 1 hr by mass spectrometry relative to control. As to conditions: U-251. Type of series: functional, cell-based. The method, boiled down:
as §3

In series [7] the test system is U-251. The experiment in a line: Increase in importin subunit alpha2 expression in human U251MG cells at 5 uM for 1 hr by mass spectrometry relative to control. It counts as functional. The method, boiled down: as §3
Series [8] concerns the target Stalled ribosome sensor GCN1 (Homo sapiens) (UniProt Q92616). The experiment in a line: Decrease in GCN1 expression in human U251MG cells at 5 uM for 2 hrs by immunoblot analysis. It counts as functional, cell-based. The settings on record: U-251.
Series [9] addresses Heat shock protein 105 kDa (Homo sapiens) (UniProt Q92598). The experiment in a line: Decrease in Hsp105 expression in human U251MG cells at 5 uM for 2 hrs by immunoblot analysis. Type of series: functional, cell-based. The settings on record: U-251.
The subject of series [10] is U-251. The experiment in a line: Increase in importin subunit alpha2 expression in human U251MG cells at 5 uM for 2 hrs by immunoblot analysis. Type of series: functional, cell-based.
Series [11] is described as follows: Decrease in vimentin expression in human U251MG cells at 5 uM for 2 hrs by immunoblot analysis. It counts as functional, cell-based. As to conditions: U-251.
Series [12] is described as follows: Decrease in G6PD expression in human U251MG cells at 5 uM for 2 hrs by immunoblot analysis. It counts as functional, cell-based. The settings on record: U-251.
Series [13] has as its target Microtubule-associated protein 1B (Homo sapiens) (UniProt P46821). The experiment in a line: Decrease in MAP1B expression in human U251MG cells at 5 uM for 2 hrs by immunoblot analysis. As to conditions: U-251. Type of series: functional, cell-based.
A further series concerns U373 MG. The experiment in a line: Increase in importin subunit alpha2 expression in human U373MG cells at 5 uM for 2 hrs by immunoblot analysis. As to conditions: U-373MG ATCC. Type of series: functional, cell-based.
The nature of series [14]: Decrease in G6PD expression in human U373MG cells at 5 uM for 2 hrs by immunoblot analysis. It counts as functional, cell-based. The settings on record: U-373MG ATCC.
Series [15] concerns the target Microtubule-associated protein 1B (Homo sapiens) (UniProt P46821). The experiment in a line: Decrease in MAP1B expression in human U373MG cells at 5 uM for 2 hrs by immunoblot analysis. It counts as functional, cell-based. As to conditions: U-373MG ATCC.
For series [16], the target named is Heat shock protein 105 kDa (Homo sapiens) (UniProt Q92598). Nature of the series: Decrease in Hsp105 expression in human Glioma (G22) patient derived xenograft cells at 5 uM for 2 hrs by immunoblot analysis. Type of series: functional. The settings on record: Glioma cell.
Another series deals with Glioma cell. Nature of the series: Increase in importin subunit alpha2 expression in human Glioma (G22) patient derived xenograft cells at 5 uM for 2 hrs by immunoblot analysis. It counts as functional. A general note: Xenograft models place foreign cells or tissue in a host animal.
Series [17] can be described thus: Decrease in vimentin expression in human Glioma (G22) patient derived xenograft cells at 5 uM for 2 hrs by immunoblot analysis. As to conditions: Glioma cell. It counts as functional.
The nature of series [18]: Decrease in G6PD expression in human Glioma (G22) patient derived xenograft cells at 5 uM for 2 hrs by immunoblot analysis. It counts as functional. As to conditions: Glioma cell.
Series [19] deals with U-251. The experiment in a line: Antitumor activity against human U251MG cells xenografted in mouse assessed as decrease in pStat3 level in tumor at 2 mg/kg three times a week for 33 days administered via oral gavage by immunoblot analysis. It counts as functional, organism-based. Put shortly:
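Female athymic nude mice, 4 weeks old, given subcutaneous flank injections of 7.3×10^6 U251MG cells in PBS/matrigel; dosing began at 170–250 mm3 tumors (day 20). Oral gavage 2 mg/kg, vehicle 1% DMSO, for 33 days. Caliper volumes V = 0.52×a²×b, compared with vehicle by paired t test; tumor lysates immunoblotted for pStat3, Stat3, GAPDH.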

The target in series [20] is Tyrosine-protein kinase JAK2 (Homo sapiens) (UniProt O60674). The experiment in a line: Modulation of Jak2 phosphorylation in human U251MG cells at 5 uM after 0.5 to 24 hrs by immunoblot analysis. Type of series: cell-based. As to conditions: U-251. Put shortly:
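U251MG glioma cells (RPMI or DMEM, 10% FBS, 1% nonessential amino acids) treated with 5 μM compound for 0–24 h; 0.025% DMSO control. Whole-cell lysates of equal total protein immunoblotted for pErk1/2, Erk1/2, pJAK2 and JAK2 with β-actin or GAPDH loading controls. Representative of 2–4 independent determinations.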

The target in series [21] is T1, Signal transducer and activator of transcription 3. The experiment in a line: Inhibition of Stat3 phosphorylation in human U251MG cells transfected with Stat3 flag-tagged coliled coil domain at 5 uM after 1.5 hrs by immunoblot analysis. As to conditions: U-251. Type of series: cell-based. The method, boiled down:
(§4)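 U251MG cells transiently transfected with 7.5–21 μg FLAG-Stat3 NTD, CCD, DBD or CTD plasmid, or pcDNA3 mock. Re-seeded 24 h later; after another 18 h, treated with or without 5 μM compound for 1.5 h. Whole-cell lysates immunoblotted for FLAG, pY705Stat3, Stat3, GAPDH. 0.025% DMSO control. Representative of 2 independent determinations.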

The target is the same in series [22]. The experiment in a line: Inhibition of Stat3 phosphorylation in human U251MG cells transfected with Stat3 flag-tagged C-terminal domain at 5 uM after 1.5 hrs by immunoblot analysis. It counts as cell-based. The settings on record: U-251. The method, boiled down: as §4
Series [23] is described as follows: Antiproliferative activity against human U251MG cells for 72 hrs by cyquant assay. It counts as functional, cell-based. The settings on record: U-251, 72 h. The method, boiled down:
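CyQuant proliferation assay after 72 h compound exposure of cultured cells; relative viability normalized to DMSO-treated control; IC50 values derived. Glioma lines grown in RPMI or DMEM with 10% FBS and 1% nonessential amino acids.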

Series [24] in a line: Cytotoxicity against mouse V-Src -transformed NIH/3T3 cells at 2.5 uM by trypan blue exclusion with phase contrast microscopy. Type of series: cell-based. As to conditions: nih3t3, 2.5 µM.
Series [25] in a line: Cytotoxicity against mouse NIH/3T3 cells at 1 uM by trypan blue exclusion with phase contrast microscopy. As to conditions: nih3t3, 1 µM. It counts as cell-based.
A short description of series [26]: Cytotoxicity against mouse NIH/3T3 cells at 2.5 uM by trypan blue exclusion with phase contrast microscopy. The settings on record: nih3t3, 2.5 µM. Type of series: cell-based.
The test system of series [27] is U-251. Nature of the series: Induction of apoptosis in human U251MG cells assessed as PARP level at 8 uM after 24 to 48 hrs by immunoblot analysis. It counts as functional, cell-based.
Series [28] has as its system U-251. The experiment in a line: Induction of apoptosis in human U251MG cells assessed as cleaved caspase 3 level at 8 uM after 24 to 48 hrs by immunoblot analysis. Type of series: functional, cell-based.
Series [29] in a line: Decrease in G6PD expression in human U251MG cells at 5 uM for 1 hr by mass spectrometry relative to control. It counts as functional, cell-based. The settings on record: U-251. The method, boiled down:
as §2

Microtubule-associated protein 1B (Homo sapiens), sequence (P46821 2-2206 limits assumed): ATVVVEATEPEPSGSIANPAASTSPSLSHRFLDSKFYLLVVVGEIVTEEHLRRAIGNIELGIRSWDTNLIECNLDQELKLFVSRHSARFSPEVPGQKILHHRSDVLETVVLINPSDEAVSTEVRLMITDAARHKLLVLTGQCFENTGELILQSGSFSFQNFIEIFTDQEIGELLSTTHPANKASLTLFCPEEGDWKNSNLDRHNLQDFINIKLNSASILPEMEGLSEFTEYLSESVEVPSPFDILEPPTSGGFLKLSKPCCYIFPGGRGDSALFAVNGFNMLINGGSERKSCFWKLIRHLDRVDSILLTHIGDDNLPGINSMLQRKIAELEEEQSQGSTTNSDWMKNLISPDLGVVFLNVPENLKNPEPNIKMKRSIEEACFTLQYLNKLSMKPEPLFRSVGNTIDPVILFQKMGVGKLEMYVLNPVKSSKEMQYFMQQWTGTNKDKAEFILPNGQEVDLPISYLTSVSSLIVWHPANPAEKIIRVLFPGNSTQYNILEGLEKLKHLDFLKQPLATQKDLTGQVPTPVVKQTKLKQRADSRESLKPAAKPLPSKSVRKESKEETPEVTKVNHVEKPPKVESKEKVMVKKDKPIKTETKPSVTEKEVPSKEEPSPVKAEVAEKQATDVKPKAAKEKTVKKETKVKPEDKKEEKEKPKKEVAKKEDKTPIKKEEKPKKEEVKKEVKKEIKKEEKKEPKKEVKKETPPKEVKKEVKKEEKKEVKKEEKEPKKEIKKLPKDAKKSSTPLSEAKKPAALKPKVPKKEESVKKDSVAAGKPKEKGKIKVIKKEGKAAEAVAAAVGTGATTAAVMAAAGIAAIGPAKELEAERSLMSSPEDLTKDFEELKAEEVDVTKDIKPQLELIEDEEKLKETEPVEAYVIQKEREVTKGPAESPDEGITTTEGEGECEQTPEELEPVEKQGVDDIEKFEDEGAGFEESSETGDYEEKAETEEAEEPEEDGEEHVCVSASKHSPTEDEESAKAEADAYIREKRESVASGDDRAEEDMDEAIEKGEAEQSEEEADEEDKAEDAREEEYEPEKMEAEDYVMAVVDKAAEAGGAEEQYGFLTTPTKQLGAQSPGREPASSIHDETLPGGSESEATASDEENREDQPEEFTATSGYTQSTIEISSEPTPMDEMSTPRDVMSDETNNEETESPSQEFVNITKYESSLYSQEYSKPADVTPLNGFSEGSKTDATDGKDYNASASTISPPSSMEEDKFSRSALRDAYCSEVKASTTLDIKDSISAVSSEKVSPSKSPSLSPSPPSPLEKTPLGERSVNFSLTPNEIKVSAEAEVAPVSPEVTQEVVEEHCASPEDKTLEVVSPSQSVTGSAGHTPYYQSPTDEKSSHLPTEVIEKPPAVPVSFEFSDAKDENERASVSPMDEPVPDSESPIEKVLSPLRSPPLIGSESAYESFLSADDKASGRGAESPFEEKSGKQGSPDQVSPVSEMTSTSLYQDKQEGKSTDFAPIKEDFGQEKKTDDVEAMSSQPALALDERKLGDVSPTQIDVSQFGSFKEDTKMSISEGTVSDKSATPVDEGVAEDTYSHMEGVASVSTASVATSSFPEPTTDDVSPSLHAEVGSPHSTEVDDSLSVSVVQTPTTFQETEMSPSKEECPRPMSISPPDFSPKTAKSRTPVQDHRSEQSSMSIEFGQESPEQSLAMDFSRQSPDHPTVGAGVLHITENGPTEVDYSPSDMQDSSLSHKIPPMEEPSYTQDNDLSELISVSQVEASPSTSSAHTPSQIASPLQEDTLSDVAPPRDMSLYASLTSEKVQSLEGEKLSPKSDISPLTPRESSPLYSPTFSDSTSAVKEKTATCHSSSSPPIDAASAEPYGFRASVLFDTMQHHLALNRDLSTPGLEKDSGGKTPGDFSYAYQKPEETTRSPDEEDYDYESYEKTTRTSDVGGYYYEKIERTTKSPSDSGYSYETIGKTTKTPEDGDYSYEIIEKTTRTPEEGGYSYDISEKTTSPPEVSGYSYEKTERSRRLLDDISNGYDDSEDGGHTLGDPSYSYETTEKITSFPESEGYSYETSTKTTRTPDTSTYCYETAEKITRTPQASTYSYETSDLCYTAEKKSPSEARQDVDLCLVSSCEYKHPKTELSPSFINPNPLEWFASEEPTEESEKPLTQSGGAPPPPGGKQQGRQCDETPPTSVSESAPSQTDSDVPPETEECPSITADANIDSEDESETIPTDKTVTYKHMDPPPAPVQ
Microtubule-associated protein 1B (Homo sapiens), sequence (P46821 2207-2468 limits assumed): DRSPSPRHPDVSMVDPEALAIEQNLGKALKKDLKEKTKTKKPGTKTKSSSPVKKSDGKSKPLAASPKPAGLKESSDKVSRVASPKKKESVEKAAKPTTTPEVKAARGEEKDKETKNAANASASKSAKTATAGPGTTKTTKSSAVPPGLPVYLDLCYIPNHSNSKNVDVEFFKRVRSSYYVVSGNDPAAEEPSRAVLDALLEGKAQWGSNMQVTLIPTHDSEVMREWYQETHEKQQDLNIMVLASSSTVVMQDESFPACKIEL

For `C/C=C(\C)C(=O)O[C@H]1C[C@@H](C)[C@]2(O)CC[C@](C)(/C=C3/OC(=O)C(COC(C)=O)=C31)O2`, the outcome (with U-251 [1]; with U-251 [10]; in the series with U373 MG; with Glioma cell; with U-251 [19]; in series [20]) was Active. For the same compound, the inhibition entry in series [2], in series [3], in series [8], in [9], in series [11] and in [12] was “Active” in each case. For the same compound, the inhibition result in series [13], in series [14], in series [15], in series [16], in [17] and in series [18] was “Active” each time. The inhibition entry in [21] and in series [22] was “Active” throughout. Further, the fold change (FC) amounted to 0.501 in [4], 0.308 in [5], 0.449 in [6] and 2.0137 with U-251 [7]. In [23], this compound gave an IC50 of 1700 nM.

Compound `C/C=C(\C)C(=O)O[C@H]1C[C@@H](C)[C@]2(OC)CC[C@](C)(/C=C3/OC(=O)C(COC(C)=O)=C31)O2` returned an IC50 in series [23] of 3400 nM.

Turning to `C/C=C(\C)C(=O)OCC1=C2/C(=C\[C@@]3(C)CC[C@](O)(O3)[C@H](C)C[C@@H]2O)OC1=O`, the Activity entry is recorded as “Toxic” in series [24], “Non-toxic” in [25] and “Non-toxic” in [26]. Also, the outcome in the series with U-251 [1], in the series on U-251 [10], in the series with U373 MG, in the series with Glioma cell and in the series on U-251 [19] was Active. Also, the result with U-251 [27] and in the series with U-251 [28] was inactive. Also, the fold change (FC) in series [29] is 0.275; in the series with U-251 [7] it was 2.421. Also, the inhibition result in [8], in series [9], in series [11], in series [12], in series [13] and in [14] was “Active” each time. In addition, the inhibition result in [15], in [16], in [17] and in series [18] was “Active” each time.

The record behind these values is ChEMBL document CHEMBL3627612, “Hirsutinolide Series Inhibit Stat3 Activity, Alter GCN1, MAP1B, Hsp105, G6PD, Vimentin, TrxR1, and Importin α-2 Expression, and Induce Antitumor Effects against Human Glioma” (J Med Chem, 2015).
